In ChEMBL document CHEMBL2375239, “Improving the immunostimulatory potency of diethanolamine-containing lipid A mimics” (Bioorg Med Chem, 2013):
Activity calls are given as the source filed them. The rule behind the calls is not given here.

Columns and labels:
Type in all cases: cell-based
Conditions in all cases: THP-1
[1] = target: T1, Toll-like receptor 4/MD-2 (Homo sapiens) (UniProt O00206+Q9Y6Y9); experiment: Agonist activity at TLR4/MD-2 receptor complex in human THP1 cells assessed as IL-1beta release at 10 uM after 24 hrs by ELISA
How it was run: (§1)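 Mimics reconstituted in 20% DMSO/PBS with brief sonication, fresh aliquot per experiment, final DMSO ≤0.5%. THP-1 cells differentiated 48 h with 25 ng/mL PMA, washed, serum-starved 3 h. Stimulated 24 h across 10⁻⁴–10 µM. Supernatant TNF-α, IL-6 or IL-1β read by ELISA (450 nm, 540 nm correction). Duplicates; mean of two experiments.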

[2] = target: T1, Toll-like receptor 4/MD-2 (Homo sapiens); experiment: Agonist activity at TLR4/MD-2 receptor complex in human THP1 cells assessed as IL-1beta release at 10^-3 uM after 24 hrs by ELISA; how it was run: as §1
[3] = target: T1, Toll-like receptor 4/MD-2 (Homo sapiens); experiment: Agonist activity at TLR4/MD-2 receptor complex in human THP1 cells assessed as IL-6 release at 0.1 uM to 1 uM after 24 hrs by ELISA; how it was run: as §1
[4] = target: T1, Toll-like receptor 4/MD-2 (Homo sapiens); experiment: Agonist activity at TLR4/MD-2 receptor complex in human THP1 cells assessed as TNF-alpha release at 10 uM after 24 hrs by ELISA; how it was run: as §1
[5] = target: T1, Toll-like receptor 4/MD-2 (Homo sapiens); experiment: Agonist activity at TLR4/MD-2 receptor complex in human THP1 cells assessed as IL-1beta release at 0.1 uM to 1 uM after 24 hrs by ELISA; how it was run: as §1
[6] = target: T1, Toll-like receptor 4/MD-2 (Homo sapiens); experiment: Agonist activity at TLR4/MD-2 receptor complex in human THP1 cells assessed as TNF-alpha release at 10^-3 uM after 24 hrs by ELISA; how it was run: as §1
[7] = target: T1, Toll-like receptor 4/MD-2 (Homo sapiens); experiment: Agonist activity at TLR4/MD-2 receptor complex in human THP1 cells assessed as IL-6 release at 10 uM after 24 hrs by ELISA; how it was run: as §1
[8] = target: T1, Toll-like receptor 4/MD-2 (Homo sapiens); experiment: Agonist activity at TLR4/MD-2 receptor complex in human THP1 cells assessed as TNF-alpha release at 0.1 uM to 1 uM after 24 hrs by ELISA; how it was run: as §1
[9] = target: T1, Toll-like receptor 4/MD-2 (Homo sapiens); experiment: Agonist activity at TLR4/MD-2 receptor complex in human THP1 cells assessed as TNF-alpha release at 0.1 uM after 24 hrs by ELISA in presence of 0.1 uM of lipid IVa
How it was run: (§2)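 THP-1 cells plated at 0.5 × 10⁶ cells/well in RPMI with 25 ng/mL PMA for 48 h. Adherent cells washed with PBS, held in serum-free RPMI 3 h, then stimulated 24 h with agonist plus increasing lipid IVa (dissolved in DMSO). Supernatant TNF-α and IL-1β measured by ELISA, A450 corrected at 540 nm. Duplicates; mean of two separate experiments.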

[10] = target: T1, Toll-like receptor 4/MD-2 (Homo sapiens); experiment: Agonist activity at TLR4/MD-2 receptor complex in human THP1 cells assessed as TNF-alpha release at 0.001 uM after 24 hrs by ELISA in presence of 0.1 uM of lipid IVa; how it was run: as §2
[11] = target: T1, Toll-like receptor 4/MD-2 (Homo sapiens); experiment: Agonist activity at TLR4/MD-2 receptor complex in human THP1 cells assessed as TNF-alpha release at 0.1 uM after 24 hrs by ELISA in presence of 0.5 uM of lipid IVa; how it was run: as §2
[12] = target: T1, Toll-like receptor 4/MD-2 (Homo sapiens); experiment: Agonist activity at TLR4/MD-2 receptor complex in human THP1 cells assessed as IL-1beta release at 0.1 uM after 24 hrs by ELISA in presence of lipid IVa in presence of 0.1 uM of lipid IVa; how it was run: as §2
[13] = target: T1, Toll-like receptor 4/MD-2 (Homo sapiens); experiment: Agonist activity at TLR4/MD-2 receptor complex in human THP1 cells assessed as IL-1beta release at 0.001 uM after 24 hrs by ELISA in presence of lipid IVa in presence of 0.1 uM of lipid IVa; how it was run: as §2
[14] = target: T1, Toll-like receptor 4/MD-2 (Homo sapiens); experiment: Agonist activity at TLR4/MD-2 receptor complex in human THP1 cells assessed as IL-1beta release at 0.1 uM after 24 hrs by ELISA in presence of lipid IVa in presence of 0.5 uM of lipid IVa; how it was run: as §2
[15] = target: T1, Toll-like receptor 4/MD-2 (Homo sapiens); experiment: Agonist activity at TLR4/MD-2 receptor complex in human THP1 cells assessed as IL-1beta release at 10^-4 uM after 24 hrs by ELISA; how it was run: as §1

Row | SMILES | Activity [1] | Activity [2] | Activity [3] | Activity [4] | Activity [5] | Activity [6] | Activity [7] | Activity [8] | Activity [9] | Activity [10] | Activity [11] | Activity [12] | Activity [13] | Activity [14] | Activity [15]
1 | CCCCCCCCCCCCCC(=O)O[C@H](CCCCCCCCCCC)CC(=O)N[C@H]1[C@H](OCCN(CCO)C(=O)C[C@@H](CCCCCCCCCCC)OC(=O)CCCCCCCCCCCCC)O[C@H](CO)[C@@H](OP(=O)(O)O)[C@@H]1OC(=O)C[C@@H](CCCCCCCCCCC)OC(=O)CCCCCCCCCCCCC | Active | Active | Active | Active | Active | Active | Active | Active | – | – | – | – | – | – | –
2 | CCCCCCCCCCCCCC(=O)O[C@H](CCCCCCCCCCC)CC(=O)N[C@H]1[C@H](OCCN(CCOP(=O)(O)O)C(=O)C[C@@H](CCCCCCCCCCC)OC(=O)CCCCCCCCCCCCC)O[C@H](CO)[C@@H](OP(=O)(O)O)[C@@H]1OC(=O)C[C@@H](CCCCCCCCCCC)OC(=O)CCCCCCCCCCCCC | Active | Active | Active | Active | Active | Active | Active | Active | – | – | – | – | – | – | –
3 | CCCCCCCCCCCCCC(=O)O[C@H](CCCCCCCCCCC)CC(=O)N[C@H]1[C@H](OCCN(CC(=O)O)C(=O)C[C@@H](CCCCCCCCCCC)OC(=O)CCCCCCCCCCCCC)O[C@H](CO)[C@@H](OP(=O)(O)O)[C@@H]1OC(=O)C[C@@H](CCCCCCCCCCC)OC(=O)CCCCCCCCCCCCC | Active | Active | Active | Active | Active | Active | Active | Active | Active | Active | inactive | Active | Active | Active | Active
